SMILES strings stand for the structures.

The target in data set [1] is 5-hydroxytryptamine receptor 1B (Homo sapiens) (UniProt P28222). As to the kind of experiment: Dissociation equilibrium constant against the vascular 5-hydroxytryptamine 1B like receptor in the rabbit saphenous vein. In kind it is tissue-based. Particulars: Oryctolagus cuniculus, target entry is the homologue from another species. A digest of the protocol:
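Saphenous vein rings (4–5 mm) from male New Zealand white rabbits, killed with pentobarbitone 80 mg/kg iv and exsanguination, mounted on tungsten wires. Phenoxybenzamine 0.3 μM for 30 min, washed out, 1 μM 5HT viability check. Cumulative 5HT curve, then after 60 min recovery a test compound curve. Non-agonists tested as 5HT antagonists, giving apparent pKB.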

The target of data set [2] is T1, Adrenergic receptor alpha-2 (Rattus norvegicus, UniProt P22086+P19328+P22909).
T1 sequence (P22086 whole entry): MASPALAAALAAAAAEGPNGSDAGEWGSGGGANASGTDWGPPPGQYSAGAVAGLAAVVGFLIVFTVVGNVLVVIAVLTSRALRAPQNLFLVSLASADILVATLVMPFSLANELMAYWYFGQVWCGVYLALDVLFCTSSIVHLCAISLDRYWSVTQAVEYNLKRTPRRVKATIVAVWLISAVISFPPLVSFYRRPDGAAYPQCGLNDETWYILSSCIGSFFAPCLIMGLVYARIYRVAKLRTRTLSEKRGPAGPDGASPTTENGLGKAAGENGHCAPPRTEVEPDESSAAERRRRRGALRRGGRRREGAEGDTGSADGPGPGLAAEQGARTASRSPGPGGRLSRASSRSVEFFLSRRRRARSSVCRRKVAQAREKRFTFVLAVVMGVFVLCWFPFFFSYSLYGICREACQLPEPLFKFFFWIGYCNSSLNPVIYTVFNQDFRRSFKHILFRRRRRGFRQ
T1 sequence (P19328 whole entry): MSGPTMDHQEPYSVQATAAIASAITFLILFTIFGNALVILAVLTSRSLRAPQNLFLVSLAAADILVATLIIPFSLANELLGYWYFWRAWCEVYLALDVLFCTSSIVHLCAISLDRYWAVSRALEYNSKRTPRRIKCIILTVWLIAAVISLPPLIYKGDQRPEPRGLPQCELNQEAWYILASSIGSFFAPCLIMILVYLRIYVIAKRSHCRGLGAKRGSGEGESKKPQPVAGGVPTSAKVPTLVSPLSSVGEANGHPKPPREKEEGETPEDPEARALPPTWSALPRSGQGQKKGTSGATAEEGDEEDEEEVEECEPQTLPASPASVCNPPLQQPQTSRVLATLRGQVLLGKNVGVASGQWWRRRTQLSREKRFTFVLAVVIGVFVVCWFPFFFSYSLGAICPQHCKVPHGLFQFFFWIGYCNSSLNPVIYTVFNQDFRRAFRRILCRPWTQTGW
T1 sequence (P22909 whole entry): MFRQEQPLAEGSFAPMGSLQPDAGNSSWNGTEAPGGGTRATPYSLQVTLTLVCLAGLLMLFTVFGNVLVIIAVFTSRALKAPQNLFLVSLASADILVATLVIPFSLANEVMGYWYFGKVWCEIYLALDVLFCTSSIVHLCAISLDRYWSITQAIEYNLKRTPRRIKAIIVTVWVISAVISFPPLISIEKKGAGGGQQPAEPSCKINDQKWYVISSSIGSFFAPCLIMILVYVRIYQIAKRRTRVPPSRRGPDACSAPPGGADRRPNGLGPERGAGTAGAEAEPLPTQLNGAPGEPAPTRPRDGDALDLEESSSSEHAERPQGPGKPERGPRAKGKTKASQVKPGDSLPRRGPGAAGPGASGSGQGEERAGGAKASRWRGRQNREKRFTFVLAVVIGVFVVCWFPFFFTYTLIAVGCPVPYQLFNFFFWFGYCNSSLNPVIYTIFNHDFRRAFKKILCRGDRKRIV
As to the kind of experiment: Affinity pKi for Alpha-2 adrenergic receptor was measured in rat cortex homogenates. In kind it is tissue-based. A digest of the protocol: (§1)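 Competition binding with rat cortex homogenate: radioligand near its KD plus a wide range of test drug concentrations in duplicate, 30 min at 27 °C. Buffer 50 mM TRIS-HCl, 5 mM CaCl₂, 0.1% (w/v) ascorbate, 10 mM pargyline. Nonspecific binding defined with excess cold 5HT. Rapid filtration with ice-cold buffer wash, liquid scintillation count. pKi is the mean of at least three estimates.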

Data set [3] can be described thus: Half life of compound was determined in mouse plasma. The class given is ADME, organism-based.
Data set [4] concerns the target D(1A) dopamine receptor (Rattus norvegicus, UniProt P18901). As to the kind of experiment: Affinity pKi for Dopamine receptor D1 was measured in rat cortex homogenates. The class given is tissue-based. A digest of the protocol:
as §1

In data set [5] the target is 5-hydroxytryptamine receptor 2B (Homo sapiens) (UniProt P41595). As to the kind of experiment: The dissociation equilibrium constant (pKB=-log KB) of compound was determined against the vascular 5-hydroxytryptamine 2B receptor in the endothelium intact rabbit jugular vein. Particulars: Oryctolagus cuniculus; target entry is the homologue from another species.
Sequence of 5-hydroxytryptamine receptor 2B (Homo sapiens) (P41595 whole entry): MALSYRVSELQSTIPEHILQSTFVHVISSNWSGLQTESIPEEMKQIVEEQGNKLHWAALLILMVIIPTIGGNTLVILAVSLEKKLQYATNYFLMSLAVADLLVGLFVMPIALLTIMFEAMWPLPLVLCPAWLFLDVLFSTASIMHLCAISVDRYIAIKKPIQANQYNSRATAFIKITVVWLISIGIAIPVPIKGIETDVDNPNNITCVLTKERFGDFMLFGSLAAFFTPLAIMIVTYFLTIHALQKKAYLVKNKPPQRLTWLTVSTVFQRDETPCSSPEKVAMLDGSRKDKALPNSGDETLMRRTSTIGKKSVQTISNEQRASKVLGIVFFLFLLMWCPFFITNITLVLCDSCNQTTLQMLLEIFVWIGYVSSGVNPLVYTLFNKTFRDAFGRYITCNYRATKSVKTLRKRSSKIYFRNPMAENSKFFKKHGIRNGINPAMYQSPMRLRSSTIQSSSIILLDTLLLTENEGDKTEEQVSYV
Data set [6] concerns the target T2, 5-hydroxytryptamine receptor 1A (Rattus norvegicus, UniProt P19327).
T2 sequence (P19327 whole entry): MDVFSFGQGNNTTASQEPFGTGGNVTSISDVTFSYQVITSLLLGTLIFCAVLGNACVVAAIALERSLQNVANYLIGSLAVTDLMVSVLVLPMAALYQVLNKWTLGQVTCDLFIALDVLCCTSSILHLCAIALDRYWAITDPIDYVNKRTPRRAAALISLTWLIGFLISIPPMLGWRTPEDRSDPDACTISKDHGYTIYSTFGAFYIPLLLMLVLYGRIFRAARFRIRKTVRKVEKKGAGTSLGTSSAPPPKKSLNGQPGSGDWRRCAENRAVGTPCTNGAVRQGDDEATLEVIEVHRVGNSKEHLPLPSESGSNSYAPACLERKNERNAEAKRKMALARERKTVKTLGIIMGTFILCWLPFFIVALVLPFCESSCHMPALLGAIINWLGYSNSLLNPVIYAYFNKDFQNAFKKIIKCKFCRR
As to the kind of experiment: Affinity pKi for 5-hydroxytryptamine 1A receptor was measured in rat cortex homogenates. The class given is tissue-based. A digest of the protocol:
as §1

Sequence of 5-hydroxytryptamine receptor 1B (Homo sapiens) (P28222 whole entry): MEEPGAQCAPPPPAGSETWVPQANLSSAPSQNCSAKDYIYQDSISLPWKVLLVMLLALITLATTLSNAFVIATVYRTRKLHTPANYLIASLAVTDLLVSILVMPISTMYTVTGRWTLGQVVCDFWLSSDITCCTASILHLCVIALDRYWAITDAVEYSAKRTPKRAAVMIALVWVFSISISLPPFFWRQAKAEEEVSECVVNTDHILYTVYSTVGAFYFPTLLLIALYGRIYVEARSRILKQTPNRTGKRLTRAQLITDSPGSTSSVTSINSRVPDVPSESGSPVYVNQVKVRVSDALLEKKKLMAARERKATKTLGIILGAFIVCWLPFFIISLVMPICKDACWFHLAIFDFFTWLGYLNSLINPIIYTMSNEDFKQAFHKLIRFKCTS
Sequence of D(1A) dopamine receptor (P18901 whole entry): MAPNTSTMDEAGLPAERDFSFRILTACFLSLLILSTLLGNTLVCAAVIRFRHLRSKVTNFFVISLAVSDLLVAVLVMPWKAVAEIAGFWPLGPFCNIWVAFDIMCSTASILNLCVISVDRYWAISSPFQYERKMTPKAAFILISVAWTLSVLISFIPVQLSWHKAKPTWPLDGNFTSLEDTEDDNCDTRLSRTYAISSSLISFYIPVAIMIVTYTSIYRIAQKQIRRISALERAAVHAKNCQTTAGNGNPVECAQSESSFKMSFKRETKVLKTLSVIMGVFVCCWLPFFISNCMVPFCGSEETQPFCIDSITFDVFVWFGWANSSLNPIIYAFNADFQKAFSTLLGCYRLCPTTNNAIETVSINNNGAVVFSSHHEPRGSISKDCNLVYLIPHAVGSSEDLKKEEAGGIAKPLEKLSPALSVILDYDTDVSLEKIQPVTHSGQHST

On to `CCOC(=O)c1[nH]c2ccc(CCN3C(=O)CNC3=O)cc2c1CCN(C)C`, for which the pKB is 7.42 in data set [1] and under 5 in data set [5]. Moreover, the “Log Ki” value in data set [2] is on record as -5.25. Moreover, in data set [3], the half-life is 12 min. In addition, the Ki in data set [4] was 32.4 µM; in data set [6] it was 9.33 µM.

What is called pKB is the KB on a negative log10 scale, so that one unit is a factor of ten. Low values mean a large KB, high ones a small KB. By half-life is commonly meant the time needed for the level to fall by half in the phase considered. One may read the Ki as the dissociation constant of the complex between target and ligand, obtained from inhibition or displacement. A high value points to a looser hold on the target.

For the origin of these results see ChEMBL document CHEMBL1130209, “A novel series of 2,5-substituted tryptamine derivatives as vascular 5HT1B/1D receptor antagonists” (J Med Chem, 1997).
